Measured values as given in ChEMBL document CHEMBL4177580, “New 5-HT1A, 5HT2A and 5HT2C receptor ligands containing a picolinic nucleus: Synthesis, in vitro and in vivo pharmacological evaluation” (Bioorg Med Chem, 2017).
The source made the active and inactive calls.

How the values were obtained:
[1] = target: 5-hydroxytryptamine receptor 2A (Rattus norvegicus, UniProt P14842); assay: Displacement of [3H]ketanserin from serotonin 5-HT2A receptor in Sprague-Dawley rat brain cortex homogenates incubated for 15 mins by liquid scintillation spectrometry
[2] = target: T1, 5-hydroxytryptamine receptor 2C (Rattus norvegicus, UniProt P08909); assay: Displacement of [3H]mesulergine from serotonin 5-HT2C receptor in Sprague-Dawley rat brain cortex homogenates incubated for 15 mins by liquid scintillation spectrometry
T1 sequence (P08909 whole entry): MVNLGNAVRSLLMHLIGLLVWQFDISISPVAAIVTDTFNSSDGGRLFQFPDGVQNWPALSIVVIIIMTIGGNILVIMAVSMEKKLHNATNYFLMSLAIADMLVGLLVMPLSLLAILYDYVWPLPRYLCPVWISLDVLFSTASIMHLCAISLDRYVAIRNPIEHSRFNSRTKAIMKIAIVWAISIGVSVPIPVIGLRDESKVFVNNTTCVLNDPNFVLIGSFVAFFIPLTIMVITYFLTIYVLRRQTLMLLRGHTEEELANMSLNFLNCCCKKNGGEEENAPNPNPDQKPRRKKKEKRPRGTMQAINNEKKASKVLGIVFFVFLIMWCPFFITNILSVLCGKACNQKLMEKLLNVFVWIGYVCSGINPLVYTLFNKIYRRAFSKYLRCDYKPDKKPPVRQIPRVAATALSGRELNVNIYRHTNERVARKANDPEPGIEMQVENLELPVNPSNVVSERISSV

[3] = target: T2, Adrenergic receptor alpha-1 (Rattus norvegicus, UniProt P15823+P23944+P43140); assay: Displacement of [3H]prazosin from adrenergic alpha1 receptor in rat cerebral cortex
T2 sequence (P15823 whole entry): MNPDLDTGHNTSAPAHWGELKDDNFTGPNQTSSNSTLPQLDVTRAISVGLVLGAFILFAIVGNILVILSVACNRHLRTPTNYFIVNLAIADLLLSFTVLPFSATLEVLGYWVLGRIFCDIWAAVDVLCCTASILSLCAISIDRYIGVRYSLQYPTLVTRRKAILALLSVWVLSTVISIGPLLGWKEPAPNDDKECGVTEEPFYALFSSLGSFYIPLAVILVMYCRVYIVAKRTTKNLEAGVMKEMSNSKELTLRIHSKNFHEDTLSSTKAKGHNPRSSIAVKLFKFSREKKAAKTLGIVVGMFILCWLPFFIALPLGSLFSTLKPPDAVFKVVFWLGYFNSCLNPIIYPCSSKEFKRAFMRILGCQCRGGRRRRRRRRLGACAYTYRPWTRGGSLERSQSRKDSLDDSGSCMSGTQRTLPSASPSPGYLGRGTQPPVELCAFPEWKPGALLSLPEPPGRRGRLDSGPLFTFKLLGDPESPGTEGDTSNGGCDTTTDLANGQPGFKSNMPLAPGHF
T2 sequence (P23944 whole entry): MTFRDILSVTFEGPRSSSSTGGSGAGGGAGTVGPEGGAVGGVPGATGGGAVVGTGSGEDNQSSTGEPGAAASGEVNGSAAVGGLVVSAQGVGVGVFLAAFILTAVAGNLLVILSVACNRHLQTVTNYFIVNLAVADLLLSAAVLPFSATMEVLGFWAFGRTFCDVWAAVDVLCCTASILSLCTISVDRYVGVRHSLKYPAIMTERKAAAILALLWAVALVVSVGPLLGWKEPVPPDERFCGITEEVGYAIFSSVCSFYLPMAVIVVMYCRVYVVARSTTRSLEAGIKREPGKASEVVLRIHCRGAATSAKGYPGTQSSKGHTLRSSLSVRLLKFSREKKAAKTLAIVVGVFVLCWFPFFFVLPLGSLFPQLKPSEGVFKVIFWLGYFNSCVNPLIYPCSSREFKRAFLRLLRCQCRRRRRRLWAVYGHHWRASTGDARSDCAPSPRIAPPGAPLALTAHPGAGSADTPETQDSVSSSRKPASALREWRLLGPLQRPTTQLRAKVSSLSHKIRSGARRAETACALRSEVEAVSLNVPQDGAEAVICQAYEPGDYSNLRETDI
T2 sequence (P43140 whole entry): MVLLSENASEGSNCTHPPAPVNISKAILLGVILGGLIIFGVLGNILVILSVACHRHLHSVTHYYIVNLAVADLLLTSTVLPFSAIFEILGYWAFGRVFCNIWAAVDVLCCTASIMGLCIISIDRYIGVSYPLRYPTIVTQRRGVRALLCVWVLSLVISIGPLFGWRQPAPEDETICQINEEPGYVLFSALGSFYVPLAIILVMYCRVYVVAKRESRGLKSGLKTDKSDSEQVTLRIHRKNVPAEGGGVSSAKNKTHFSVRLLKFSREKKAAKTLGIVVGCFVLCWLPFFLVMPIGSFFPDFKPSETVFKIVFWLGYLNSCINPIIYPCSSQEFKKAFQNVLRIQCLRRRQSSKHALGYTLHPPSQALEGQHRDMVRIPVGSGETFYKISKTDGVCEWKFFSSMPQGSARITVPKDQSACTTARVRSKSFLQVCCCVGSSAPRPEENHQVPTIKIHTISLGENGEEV

D(2) dopamine receptor = D(2) dopamine receptor (Homo sapiens, UniProt P14416); assay: Displacement of [3H]methyl-spiperone from human recombinant dopamine D2 receptor expressed in HEK293 cells; assay type: cell-based
Mus musculus [4] = assay: Toxicity in Swiss albino mouse assessed as induction of impairment of motor coordination by measuring reduction in time spent on rota-rod at 60 mg/kg, ip dosed 60 mins before test by rotarod test; assay type: organism-based; settings: in vivo, 1 h
Outline: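 Rotarod in male Swiss mice, i.p. dosing 60 min pre-test: impairment is inability to stay 1 min on a rod turning at 18 rpm, after 3 days of daily training. Mean ± SEM of 2 independent experiments; one-way ANOVA with Dunnett's.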

Mus musculus [5] = assay: Toxicity in Swiss albino mouse assessed as effect on motor coordination at 3.75 to 15 mg/kg, ip dosed 60 mins before test by Chimney test; assay type: organism-based; settings: in vivo, 1 h
Outline: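 Chimney test in male Swiss mice after i.p. dosing 60 min earlier: impairment defined as failure to climb backwards up a tube (3 cm inner diameter, 25 cm long) within 60 s. Animals pre-trained once daily for 3 days. One-way ANOVA with Dunnett's.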

Mus musculus [6] = assay: Toxicity in Swiss albino mouse assessed as reduction in spontaneous locomotor activity at 60 mg/kg, ip dosed 60 mins before test and measured after 6 mins; assay type: organism-based; settings: in vivo, 0.1 h
Outline: (§1)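 Spontaneous locomotion: mice dosed i.p. 60 min before being placed individually in an actometer for 30 min. Distance travelled read at 6 and 30 min. Cages cleaned with 70% ethanol between animals. One-way ANOVA with Dunnett's; mean ± SEM of one experiment.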

Mus musculus [7] = assay: Toxicity in Swiss albino mouse assessed as reduction in spontaneous locomotor activity at 7.5 mg/kg, ip dosed 60 mins before test; assay type: organism-based; settings: in vivo, 1 h; outline: as §1
Mus musculus [8] = assay: Anxiolytic-like activity in Swiss albino mouse assessed as increase in time spent in open arms at 3.75 to 15 mg/kg measured for 5 mins test period by elevated plus maze test; assay type: functional, organism-based
Rattus norvegicus = assay: In-vivo 5-HT1A receptor agonist activity in Wistar rat assessed as induction of lower lip retraction by measuring lower lip retraction score at 30 mg/kg, ip dosed 15 mins before test (reference value: 0.0 +/- 0.0)

Sequence of D(2) dopamine receptor (P14416 whole entry): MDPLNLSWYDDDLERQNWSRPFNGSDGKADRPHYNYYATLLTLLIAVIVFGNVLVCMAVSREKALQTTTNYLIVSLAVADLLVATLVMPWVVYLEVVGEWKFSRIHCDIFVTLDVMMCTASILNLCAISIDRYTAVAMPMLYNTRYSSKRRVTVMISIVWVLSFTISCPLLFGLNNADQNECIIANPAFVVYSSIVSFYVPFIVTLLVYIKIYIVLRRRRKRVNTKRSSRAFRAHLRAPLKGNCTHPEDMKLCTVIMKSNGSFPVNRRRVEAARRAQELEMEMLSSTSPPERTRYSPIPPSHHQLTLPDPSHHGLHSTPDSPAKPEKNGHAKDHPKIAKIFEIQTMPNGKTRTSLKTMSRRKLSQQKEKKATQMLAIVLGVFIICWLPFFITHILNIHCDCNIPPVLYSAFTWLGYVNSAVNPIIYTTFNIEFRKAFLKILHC
Sequence of 5-hydroxytryptamine receptor 2A (P14842 whole entry): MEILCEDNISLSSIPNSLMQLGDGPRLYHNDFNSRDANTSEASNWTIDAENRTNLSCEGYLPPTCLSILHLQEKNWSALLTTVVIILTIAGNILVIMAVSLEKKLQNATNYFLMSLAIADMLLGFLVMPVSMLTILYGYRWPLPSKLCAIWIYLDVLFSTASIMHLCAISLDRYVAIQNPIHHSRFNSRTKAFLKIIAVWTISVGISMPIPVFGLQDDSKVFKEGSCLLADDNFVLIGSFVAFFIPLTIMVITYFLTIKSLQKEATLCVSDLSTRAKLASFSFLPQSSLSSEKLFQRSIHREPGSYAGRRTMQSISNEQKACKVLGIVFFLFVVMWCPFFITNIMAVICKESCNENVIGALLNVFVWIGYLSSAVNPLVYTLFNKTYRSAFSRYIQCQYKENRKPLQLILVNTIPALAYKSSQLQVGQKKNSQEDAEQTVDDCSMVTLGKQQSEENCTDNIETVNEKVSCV

**Q.** What does the source list for O=C(NCCN1CCN(c2ccc(Cl)c(Cl)c2)CC1)c1ccccn1?
**A.** Ki [1]: 0.0741 µM; Ki [2]: > 10 µM; Ki [3]: 0.031 µM; Ki (D(2) dopamine receptor): 0.25 µM; Activity (Mus musculus [4]): Toxic; Activity (Mus musculus [5]): Non-Toxic; Activity (Mus musculus [6]): Toxic; Activity (Mus musculus [7]): Non-Toxic; Activity (Mus musculus [8]): Active; Activity_index (Rattus norvegicus): 0.1429
